# TRPC6 act = activates the mouse TRPC6 cation channel. HEK293-TRPC6 membrane potential dye fluorescence; active compounds read high. B-score at 10 µM. 310,000 compounds, 0.13% hits;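 active means B-score of the integrated fluorescence ratio above library mean plus 3 SD, and starting fluorescence ratio within library mean plus 5 SD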;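 further: higher score means more depolarization so channel activation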
# Target sequence (Q61143 whole entry, looked up): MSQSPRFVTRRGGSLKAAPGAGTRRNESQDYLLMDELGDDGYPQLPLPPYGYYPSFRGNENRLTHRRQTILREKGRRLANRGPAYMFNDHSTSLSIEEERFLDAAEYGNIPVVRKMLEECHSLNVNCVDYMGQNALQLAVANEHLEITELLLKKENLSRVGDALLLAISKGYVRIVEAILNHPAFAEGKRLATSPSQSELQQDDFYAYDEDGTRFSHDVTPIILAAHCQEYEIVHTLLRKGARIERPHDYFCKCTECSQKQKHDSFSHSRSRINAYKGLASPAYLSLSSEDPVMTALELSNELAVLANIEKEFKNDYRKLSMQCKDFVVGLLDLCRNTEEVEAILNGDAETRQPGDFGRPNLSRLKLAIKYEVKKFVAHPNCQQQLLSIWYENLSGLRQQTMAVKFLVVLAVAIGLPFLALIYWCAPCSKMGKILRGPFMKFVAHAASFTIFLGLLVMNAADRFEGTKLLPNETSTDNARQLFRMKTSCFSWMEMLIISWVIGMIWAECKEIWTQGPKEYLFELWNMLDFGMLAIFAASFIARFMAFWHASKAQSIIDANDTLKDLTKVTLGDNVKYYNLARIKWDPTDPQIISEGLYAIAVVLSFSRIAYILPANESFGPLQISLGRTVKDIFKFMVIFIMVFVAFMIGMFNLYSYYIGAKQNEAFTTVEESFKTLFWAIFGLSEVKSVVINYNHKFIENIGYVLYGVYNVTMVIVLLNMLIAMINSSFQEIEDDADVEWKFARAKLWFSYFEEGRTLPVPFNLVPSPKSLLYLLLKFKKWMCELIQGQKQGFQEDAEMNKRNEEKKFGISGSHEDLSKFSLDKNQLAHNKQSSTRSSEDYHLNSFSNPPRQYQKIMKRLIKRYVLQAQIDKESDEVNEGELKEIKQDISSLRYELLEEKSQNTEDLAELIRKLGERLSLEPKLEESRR
# TRPC6 inh = blocks the mouse TRPC6 cation channel; AID 2553; 310,000 compounds, 1.1% hits; HEK293-TRPC6, membrane potential dye, ACh-evoked depolarization; active compounds read low; B-score at 10 µM; Q61143;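 active means B-score under library mean minus 3 SD, initial fluorescence not abnormally high, positive integrated signal ratio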;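 further: B-score derived from integrated fluorescence ratio over the kinetic read; more negative B-score means stronger inhibition of depolarization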
# TRPC4 act = activators of mouse TRPC4 channel. Q9QUQ5. HEK293 TRPC4beta/mu-opioid, Fluo4 calcium fluorescence; active compounds read high. B-score at 10 µM. 310,000 compounds, 0.49% hits;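 active means B-score above 5 SD of library B-scores, and initial fluorescence ratio not above library mean plus 5 SD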;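 further: positive B-score marks a calcium rise read as TRPC4 activation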
#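 System – HEK293 cells stably co-expressing mouse TRPC4beta and mu-opioid receptor · Signal – Fluo4 calcium-sensitive dye fluorescence, kinetic, 1 Hz baseline · Benchmarks – buffer (low) and maximal DAMGO (high) · Read-out – B score of integrated fluorescence ratio per well · Incubation – dye loading 45 min room temperature, 110 s kinetic read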
# TRPC4 inh = blocks the mouse TRPC4 cation channel; 300,000 compounds, 0.39% hits; B-score at 10 µM; HEK293 TRPC4beta/mu-opioid, DAMGO-evoked Fluo4 calcium flux; active compounds read low; AID 2247;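 active means B-score over 3 SD under the library average, no early fluorescence shift, positive overall ratio signal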
#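 Material: HEK293 cells with stable TRPC4beta plus mu-opioid receptor expression; probe or stimulus: DAMGO in two steps, submaximal then maximal; technique: Fluo4 calcium fluorescence by kinetic imaging, 5 s 1 Hz baseline; measure: integrated fluorescence ratio relative to baseline, converted to per-well B score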
# TRPC4 potent = allosterically enhances the mouse TRPC4 cation channel. HEK293 TRPC4beta/mu-opioid, DAMGO EC20, Fluo-4 Ca2+ flux; active compounds read high. B-score at 10 µM. 310,000 compounds, 0.42% hits. AID 2227;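 active means B-score of calcium response area above 5 SD of library B-scores, with initial fluorescence ratio within 5 SD of library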;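 further: B-score of integrated fluorescence ratio over time as area under calcium response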
# FID counter = displaces DNA intercalator in HCV helicase counter-screen; 290,000 compounds, 0.17% hits; inhibition, % at 7.9 µM; DNA fluorescent intercalator displacement, fluorescence; in the data active means inhibition above about 37%;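 further: 0% = vehicle and 100% = reference compound; higher means more ethidium bromide displaced from hairpin DNA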
# TRPC4 spec 2 = second check of whether TRPC6 inhibitors also affect mouse TRPC4; shares compounds with TRPC6 inh; HEK293 TRPC4/MOR, membrane potential dye fluorescence; channel activated by saturating DAMGO dose; inhibition, % at 10 µM; 920 compounds, 42% hits;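 active means compounds whose fluorescence signal differed from control wells by over 3 SD, either direction, in both duplicate plates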
# TRPC4 spec = tests whether TRPC6 inhibitors also affect mouse TRPC4 | activity change, negative = inhibition, % at 10 µM | shares compounds with TRPC6 inh | HEK293 TRPC4/mu-opioid, membrane potential fluorescence | AID 2777 | 920 compounds, 61% hits;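 active means rise or fall in signal beyond 3 SD of buffer-only wells in both replicate plates, either sign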;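 further: integrated kinetic ratio of fluorescence range over baseline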
# HEK293 MPD ctr 2-1 = parental HEK293 nonspecific activity of TRPC6 inhibitors, second screen. 920 compounds, 31% hits. parental HEK293 membrane potential dye fluorescence; maximal acetylcholine challenge after compound addition. signal change vs control, % at 10 µM. shares compounds with TRPC6 inh;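 active means membrane potential signal moving either way by over 3 SD of the maximum-effect control, in both duplicate plates, meaning non-specific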
# HEK293 MPD ctr-1 = checks TRPC6 inhibitor effects in parental HEK293 cells; shares compounds with TRPC6 inh; parental HEK293 membrane potential dye fluorescence; membrane potential signal change, % at 10 µM; 920 compounds, 60% hits;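 active means membrane potential signal shifting up or down by more than 3 SD of buffer-only wells, on both duplicate plates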
# HEK293 MPD ctr-2 = checks TRPC6 modulator effects in parental HEK293 cells | shares compounds with TRPC6 inh | membrane potential dye fluorescence | membrane potential signal change, % at 10 µM | 2,400 compounds, 51% hits;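 active means membrane potential signal moves up or down beyond 5 SD from buffer-only wells, on both duplicate plates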
# HEK293 MPD ctr 2-2 = second counter-screen for TRPC6 modulators: effect in parental HEK293 cells | shares compounds with TRPC6 inh | membrane potential dye fluorescence; after compound, maximal acetylcholine stimulation | inhibition, % at 10 µM | 2,400 compounds, 14% hits | AID 488926;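 active means membrane potential signal drops by more than 5 SD from the mean control signal, in both duplicate plates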;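 further: plate controls were acetylcholine ECmax control wells for no effect and buffer only wells for full effect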
# TRPC4 ctr mod = mouse TRPC4 off-target activity of TRPC6 modulators. AID 488927. 2,400 compounds, 69% hits. HEK293 TRPC4/mu-opioid, membrane potential fluorescence. percent change from control (negative = decrease, positive = increase), % at 10 µM. shares compounds with TRPC6 inh;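 active means membrane potential signal moved up or down beyond 5 SD of buffer control wells, in both duplicate plates, actives on both sides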;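 further: plate controls were assay buffer wells for no effect and DAMGO maximal-effect wells for full effect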
# TRPC4/MOR inh 2 = second selectivity test of TRPC6 modulators against mouse TRPC4; shares compounds with TRPC6 inh; HEK293 TRPC4/mu-opioid, membrane potential dye fluorescence; stimulated with maximal-effect DAMGO; inhibition, % at 10 µM; 2,400 compounds, 55% hits;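 active means drop in membrane potential signal beyond 5 SD of the control wells in both duplicate plates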;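 further: TRPC4 counter screen for TRPC6 hits run under conditions tuned for TRPC6 not TRPC4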
# TRPC6 block conf = confirmation of mouse TRPC6 inhibitors; shares compounds with TRPC6 inh; HEK293-TRPC6, membrane potential dye, ACh-evoked depolarization; inhibition, % at 10 µM; 3,300 compounds, 43% hits;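 active means fluorescence ratio falls more than 5 SD below the full-stimulation control mean, in both duplicate runs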;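 further: integrated fluorescence ratio of peak minus minimum over baseline after agonist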
# TRPC6 act conf = mouse TRPC6 activator confirmation | HEK293-TRPC6 membrane potential dye fluorescence, FDSS | shares compounds with TRPC6 inh | 2,800 compounds, 11% hits | activation, % at 10 µM;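 active means ratio signal rise beyond 5 SD above unstimulated control wells' mean, seen in both duplicate runs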;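 further: plate controls were buffer EC0 wells for no effect and acetylcholine ECmax response for full effect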
# Numbers without * were called inactive; i = inactive; x = no result given; + = active, no number; ! = not confirmed by another sample. Rows were chosen to be rich in hits. Some 2.3% of all compounds tested hit in one or more screens of this group.
SMILES,TRPC6 act,TRPC6 inh,TRPC4 act,TRPC4 inh,TRPC4 potent,FID counter,HEK293 MPD ctr-2,HEK293 MPD ctr 2-2,TRPC4 ctr mod,TRPC4/MOR inh 2,TRPC6 block conf,TRPC6 act conf,others
CN1CCN(C(=O)/C(=C/c2cn(S(=O)(=O)N(C)C)c3ccccc23)NC(=O)c2ccccc2)CC1,i,i,i,i,i,21,x,x,x,x,x,x,
COCCNC(=S)N1CCCN(c2nc3cc(C)ccc3cc2C#N)CC1,12*,i,i,i,i,2,i,i,i,34%*,x,136%*,
COc1ccc(CN(C(=O)c2cc(=O)c3ccccc3o2)C2CCS(=O)(=O)C2)cc1 (configuration not stated),i,i,i,i,i,-36,x,x,x,x,x,x,
CCCCNCCCOc1cccc(Cl)c1,i,i,i,i,i,11,x,x,x,x,x,x,
CCN(CC)CCNC(=S)Nc1ccc2nc3n(c(=O)c2c1)CCCCC3,i,i,i,i,i,4,x,x,x,x,x,x,
CCCCn1c(N)c(N(CCOC)C(=O)c2cccc(S(=O)(=O)N(CC)c3ccccc3)c2)c(=O)[nH]c1=O,i,i,i,i,i,x,x,x,x,x,x,x,
CC(=O)C(Cc1cccc(F)c1)(Cc1cccc(F)c1)C(C)=O,i,-6*,i,i,i,-14,114%*,i,34%*,i,i,x,
COc1cccc(-c2cccc(NC(=O)C3CCN(Cc4ccc(C)o4)CC3)c2)c1,i,-5.3*,i,i,i,4,128%*,i,18%*,44%*,i,x,
COC(=O)c1ccc(Nc2cc(C)nc3ccc(C)cc23)cc1,i,-7.2*,i,i,i,-4,x,x,x,x,i,i,TRPC4 spec 2=i;TRPC4 spec=-22%*;HEK293 MPD ctr 2-1=i;HEK293 MPD ctr-1=-299%*
Cc1ccc(S(=O)(=O)/N=C2/NC(=O)/C(=C\c3cc(Br)cc(Br)c3O)S2)cc1,71*,i,64*,i,34*,44*,+,i,198%*,i,i,402%*,
CN(Cc1ccccn1)C(=O)CC1C(=O)NCCN1Cc1cccc(Oc2ccccc2)c1 (configuration not stated),i,i,i,i,i,-34,x,x,x,x,x,x,
C(#Cc1ccccc1)C[N+]1(CC#Cc2ccccc2)CCCCC1,i,-9.1*,i,i,i,7,x,x,x,x,66%*,i,TRPC4 spec 2=i;TRPC4 spec=-0.2%*;HEK293 MPD ctr 2-1=i;HEK293 MPD ctr-1=0.7%*
COc1ccccc1-n1c(-c2ccccc2)c[n+]2c1CCc1ccccc1-2,i,-9.9*,i,i,i,4,92%*,i,20%*,40%*,77%*,i,TRPC4 spec 2=i;TRPC4 spec=1.8%*;HEK293 MPD ctr 2-1=i;HEK293 MPD ctr-1=i
CSc1ccccc1OC1CCN(Cc2ccccc2)CC1,12*,i,i,i,i,8,196%*,i,40%*,63%*,i,77%*,
CC1Cc2ccccc2N1C(=O)c1ccc(N2CCCCC2)c([N+](=O)[O-])c1 (configuration not stated),i,-5.8*,i,i,i,-2,i,i,i,i,i,i,
Clc1ccc(-c2c[n+](Cc3ccc(Cl)cc3Cl)c3n2CCCCC3)cc1,i,i,i,i,i,15,x,x,x,x,x,x,
COc1ccc2occ(C(=O)c3coc4ccc(O)c(CN(C)C)c34)c2c1,i,-13*,i,i,i,10,-146%*,i,-34%*,84%*,67%*,i,
CCCCN(C)CCCNC(=O)c1cn(C)c2ccc(S(=O)(=O)N(C)C3CCCCC3)cc2c1=O,i,i,i,i,i,21,x,x,x,x,x,x,
CCc1nnc(NC(=O)CSc2nnc(-c3ccccc3OC)n2-c2ccccc2)s1,12*,i,i,i,i,-29,182%*,i,40%*,i,i,54%*,
Cc1cc(C)cc(NC(=O)CN(C)S(=O)(=O)c2cccc3nsnc23)c1,i,i,i,i,i,-11,x,x,x,x,x,x,
Cc1ccc(OCC(=O)c2ccc3c(c2)CCCC3)cc1C,i,i,i,i,i,-5,x,x,x,x,x,x,
CC(C)[N+](C)(C)CC#CC(O)(c1ccccc1)c1ccccc1,i,-9.2*,i,i,i,3,x,x,x,x,85%*,i,TRPC4 spec 2=i;TRPC4 spec=i;HEK293 MPD ctr 2-1=25%*;HEK293 MPD ctr-1=i
CCOC(=O)N1CCC(N2CCN(CCC(C)C)C(CCO)C2)CC1 (configuration not stated),i,-7.6*,i,i,i,-3,x,x,x,x,64%*,x,TRPC4 spec 2=i;TRPC4 spec=9.0%*;HEK293 MPD ctr 2-1=-4.0%*;HEK293 MPD ctr-1=1.5%*
CCOC(=O)N1CCC(NC(=O)C2CCN(S(=O)(=O)c3ccc4c(c3)oc(=O)n4C)CC2)CC1,i,i,i,i,i,-11,x,x,x,x,x,x,
COC(=O)c1ccc2nc(C)cc(Nc3ccccc3C)c2c1,i,-5.9*,i,i,i,3,-149%*,i,-25%*,43%*,58%*,i,
